Assay [1] has as its target Kappa-type opioid receptor (Cavia porcellus, UniProt P41144). Nature of the assay: Binding affinity was determined in a crude membrane preparation from guinea pig brain by displacement of [3H]U-69593 from Opioid receptor kappa 1. In kind it is cell membranes. In a few lines: (§1)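 Guinea pig brain (less cerebellum) homogenized in 0.05 M Tris pH 7.4, pelleted at 25000g (4 °C, 20 min), stored in 0.32 M sucrose at –70 °C. Diluted 1:60, giving 0.8–1.5 mg protein/mL. Radioligands at 1.0 nM ([3H]DAMGO μ, [3H]DPDPE δ, [3H]U69,593 κ). Test ligand in duplicate at nine concentrations, 1.0–1000 nM. Nonspecific binding with 10 μM naloxone. Incubated 60 min at 25 °C, then filtered and counted. Ki from IC50 via Cheng–Prusoff using KD measured in this homogenate.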
On the technique in general: In a radioligand displacement assay an active substance lowers the binding of a labelled ligand.

The target of assay [2] is Opioid receptors; mu & delta (UniProt P41143+P35372). Nature of the assay: Selectivity ratio measured in terms of delta opioid receptor to the mu opioid receptor. The assay is classed as protein assay. Conditions: Cavia porcellus.
For the next assay, the target named is Mu-type opioid receptor (Cavia porcellus, UniProt P97266). Nature of the assay: Binding affinity was determined in a crude membrane preparation from guinea pig brain by displacement of [3H]DAMGO from Opioid receptor mu 1. In kind it is cell membranes. The gist of the method: as §1
Sequence of Mu-type opioid receptor (P97266 whole entry): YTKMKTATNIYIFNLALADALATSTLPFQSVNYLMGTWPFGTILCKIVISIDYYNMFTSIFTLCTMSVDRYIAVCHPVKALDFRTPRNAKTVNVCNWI

Sequence of Opioid receptors; mu & delta (P35372 whole entry, looked up): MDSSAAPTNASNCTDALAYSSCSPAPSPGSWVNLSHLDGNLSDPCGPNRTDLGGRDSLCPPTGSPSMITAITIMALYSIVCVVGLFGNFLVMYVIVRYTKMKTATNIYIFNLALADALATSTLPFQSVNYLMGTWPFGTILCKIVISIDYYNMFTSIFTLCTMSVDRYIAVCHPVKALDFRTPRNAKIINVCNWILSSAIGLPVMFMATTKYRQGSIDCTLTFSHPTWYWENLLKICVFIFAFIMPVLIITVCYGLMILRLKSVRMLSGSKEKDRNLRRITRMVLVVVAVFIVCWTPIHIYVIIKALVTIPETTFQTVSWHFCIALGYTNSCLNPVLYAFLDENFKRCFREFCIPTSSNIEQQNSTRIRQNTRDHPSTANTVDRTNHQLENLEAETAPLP
Sequence of Opioid receptors; mu & delta (P41143 whole entry, looked up): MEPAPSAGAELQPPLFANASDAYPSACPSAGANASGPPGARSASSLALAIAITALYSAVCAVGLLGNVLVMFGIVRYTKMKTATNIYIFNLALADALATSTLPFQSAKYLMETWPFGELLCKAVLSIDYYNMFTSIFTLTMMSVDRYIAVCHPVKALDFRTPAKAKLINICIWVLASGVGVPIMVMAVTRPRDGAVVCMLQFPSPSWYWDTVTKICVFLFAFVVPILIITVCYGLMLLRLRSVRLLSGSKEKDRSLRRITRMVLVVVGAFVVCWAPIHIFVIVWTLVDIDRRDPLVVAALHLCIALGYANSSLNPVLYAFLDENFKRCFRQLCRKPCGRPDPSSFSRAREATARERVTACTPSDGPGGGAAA
Sequence of Kappa-type opioid receptor (P41144 whole entry): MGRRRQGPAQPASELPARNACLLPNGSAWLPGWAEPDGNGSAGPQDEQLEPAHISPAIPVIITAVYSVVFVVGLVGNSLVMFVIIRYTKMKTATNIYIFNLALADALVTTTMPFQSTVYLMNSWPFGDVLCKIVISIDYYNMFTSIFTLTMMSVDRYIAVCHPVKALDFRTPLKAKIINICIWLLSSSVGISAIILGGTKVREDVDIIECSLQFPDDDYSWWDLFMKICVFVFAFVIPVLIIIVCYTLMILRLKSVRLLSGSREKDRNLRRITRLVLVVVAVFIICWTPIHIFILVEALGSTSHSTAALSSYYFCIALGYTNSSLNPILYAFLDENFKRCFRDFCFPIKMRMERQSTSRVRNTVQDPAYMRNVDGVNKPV

Consider `O=C1/C(=C/c2ccccc2)C[C@@]2(O)[C@H]3Cc4ccc(O)c5c4[C@@]2(CCN3CC2CC2)[C@H]1O5` [BNTX], for which the results for the Ki (in assay [1]; at Mu-type opioid receptor) were 48 nM and 26 nM, respectively. Besides, the Selectivity ratio in assay [2] turned out to be 4.
In the same order, the values of `O=C1/C(=C/c2ccc(-c3ccccc3)cc2)C[C@@]2(O)[C@H]3Cc4ccc(O)c5c4C2(CCN3CC2CC2)[C@H]1O5` are 190 nM, 50 nM and 0.6.
In the same order, the values of `O=C1/C(=C\c2c3ccccc3cc3ccccc23)C[C@@]2(O)[C@H]3Cc4ccc(O)c5c4C2(CCN3CC2CC2)[C@H]1O5` are 100 nM, 34 nM and 14.
On to `O=C1/C(=C\c2ccccc2)C[C@@]2(O)[C@H]3Cc4ccc(O)c5c4[C@@]2(CCN3CC2CC2)[C@H]1O5`, for which the results for the Ki (in assay [1]; at Mu-type opioid receptor) were 34 nM and 33 nM, respectively. For the same molecule, in assay [2], the Selectivity ratio is 8.6.
Taken in the same sequence, the figures for `O=C1/C(=C/c2c3ccccc3cc3ccccc23)C[C@@]2(O)[C@H]3Cc4ccc(O)c5c4C2(CCN3CC2CC2)[C@H]1O5` were 170 nM, 110 nM and 6.4.
In the same order, the values of `O=C1/C(=C\c2ccc(-c3ccccc3)cc2)C[C@@]2(O)[C@H]3Cc4ccc(O)c5c4C2(CCN3CC2CC2)[C@H]1O5` are 400 nM, 210 nM and 4.2.
For `CC(C)CN1CCC23c4c5ccc(O)c4O[C@H]2C(=O)/C(=C\c2ccc4ccccc4c2)C[C@@]3(O)[C@H]1C5`, the Selectivity ratio in assay [2] was found to be 3.
Turning to `O=C1/C(=C/c2ccc3ccccc3c2)C[C@@]2(O)[C@H]3Cc4ccc(O)c5c4C2(CCN3CC2CC2)[C@H]1O5`, the Ki in assay [1] came out at 74 nM; on Mu-type opioid receptor, 23 nM. Also, in assay [2], the Selectivity ratio was found to be 0.6.
On to `O=C1/C(=C\c2cccc3ccccc23)C[C@@]2(O)[C@H]3Cc4ccc(O)c5c4C2(CCN3CC2CC2)[C@H]1O5`, for which the figures for the Ki (in assay [1]; on Mu-type opioid receptor) were 37 nM and 11 nM, respectively. In addition, in assay [2], the Selectivity ratio is 15.
In the same order, the values of `O=C1/C(=C/c2cccc3ccccc23)C[C@@]2(O)[C@H]3Cc4ccc(O)c5c4C2(CCN3CC2CC2)[C@H]1O5` are 120 nM, 36 nM and 7.5.

Broadly, the Ki is a measure of affinity in units of concentration, obtained from inhibition or displacement.

Values taken from ChEMBL document CHEMBL1130338, “(E)- and (Z)-7-arylidenenaltrexones: synthesis and opioid receptor radioligand displacement assays” (J Med Chem, 1997).
